Compound activity as filed in PubChem BioAssay.
ARFGAP1 inh = rat ARFGAP1 inhibition; Q62848; Arfgap1-stimulated ARF1 GTP hydrolysis, GDP FP detection; inhibition, % at 16.5 µM; 360,000 tested, 0.26% active; AID 651572;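 active = inhibition above a per-plate limit, mean inhibition of low control wells plus 3 SD, cut at about 25% in these data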;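 also: 0% = DMSO wells with enzyme and 100% = wells lacking Arfgap1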
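Material: rat Arfgap1 catalytic domain, aa 1-136; also added: human ARF1(Δ1-17)-GTP substrate; compound dosing: one concentration, 16.5 µM, DMSO 1.26%; incubation: GTP hydrolysis reaction 2 h at 25 °C; measured by: Tracer-displacement fluorescence polarization with EDTA stop, 620/688 nm; evaluation: % inhibition from polarization; repeats: one replicate per compound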
LEDGF integ inh = blocks HIV-1 LEDGF/p75-dependent DNA integration; 370,000 tested, 0.64% active; AID 743269; TR-FRET IN-LEDGF/p75 DNA integration, Eu/Cy5; inhibition, % at 3.7 µM;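 active = inhibition above the screen-wide mean plus 3 SD, cut at about 13% in these data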;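 also: signal is the Cy5 over europium emission ratio at 671 and 618 nm; 0% = plate median of compound wells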
TCR-CD3 inh = human TCR-CD3 binding inhibition; 360,000 tested, 0.37% active; TAMRA-labeled TCR probe fluorescence, biochemical; inhibition, % at 9.4 µM; AID 651800; in the data active = inhibition above about 19%;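 also: recombinant mutant TCR 2C K166C tagged with TAMRA read by polarization; 0% = receptor in buffer alone and 100% = receptor with positive control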
MBD2 DNA inh = MBD2-methylated oligo binding inhibition; inhibition, % at 4.4 µM; 370,000 tested, 0.31% active; TR-FRET, MBD2 binding to methylated oligonucleotide; Q9UBB5; AID 686964; in the data active = inhibition above about 13%
ASAP1 GAP inh = inhibitors of human ASAP1 ArfGAP activity. ASAP1-stimulated ARF1 GTP hydrolysis, GDP FP detection. inhibition, % at 16.5 µM. AID 624377. Q9ULH1. 360,000 tested, 0.19% active; in the data active = inhibition above about 25%;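 also: 0% = vehicle with enzyme and substrate and 100% = no enzyme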
UHRF1 binding = blocks human UHRF1 binding to methylated DNA. 370,000 tested, 0.75% active. inhibition, % at 4.4 µM. UHRF1 binding to methylated oligo, TR-FRET. AID 687016. Q96T88; in the data active = inhibition above about 21%;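 also: UHRF1 SRA domain binding a hemimethylated CpG hairpin DNA probe; 0% = median of test compound wells and 100% = reference inhibitor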
Active calls of the source: *. This is a sample that favours compounds with a hit; in the whole collection about 2% have one here.

CCc1ccccc1NS(=O)(=O)c1c(C(=O)N2CCCCCC2)c(C)n(C)c1C was read as ARFGAP1 inh 3, LEDGF integ inh -2, TCR-CD3 inh 1, MBD2 DNA inh 2, ASAP1 GAP inh -11 and UHRF1 binding 21*.
COc1ccc(NC(=O)CSCC(=O)N(C)CC(=O)Nc2c(C)cccc2C)cc1 was read as ARFGAP1 inh -9, LEDGF integ inh -6, TCR-CD3 inh -1, MBD2 DNA inh 11, ASAP1 GAP inh 3 and UHRF1 binding 3.
`CC(OC(=O)c1cccs1)C(=O)Nc1nc(-c2ccccc2)cs1` (configuration not stated) gave ARFGAP1 inh 1, LEDGF integ inh 5, TCR-CD3 inh 1, MBD2 DNA inh -6, ASAP1 GAP inh 17 and UHRF1 binding 2.
`Cc1ccc(NN2C(=O)C=C(c3ccccc3)C2=O)cc1` gave ARFGAP1 inh 11, LEDGF integ inh 3, TCR-CD3 inh 3, MBD2 DNA inh 2, ASAP1 GAP inh 4 and UHRF1 binding 21*.
Screening Cc1ccccc1NC(=O)OC1CCC12CCCCC2 (configuration not stated) returned LEDGF integ inh -1, MBD2 DNA inh 7 and UHRF1 binding -4.
For COCCCC1CCN(C(=O)C2CCC(=O)N(CCc3ccccc3)C2)CC1 (configuration not stated) the results were ARFGAP1 inh -11, LEDGF integ inh -3, TCR-CD3 inh -5, MBD2 DNA inh 1, ASAP1 GAP inh -4 and UHRF1 binding 0.
`COc1cccc(CNC(=O)c2ccc(S(=O)(=O)N3CCOCC3)cc2)c1` gave ARFGAP1 inh 4, LEDGF integ inh 0, TCR-CD3 inh 0, MBD2 DNA inh 6, ASAP1 GAP inh -1 and UHRF1 binding 3.
Screening CCOC(=O)c1cc2c(c(CCO)n1)[C@@H](CCO)N(S(=O)(=O)C(C)(C)C)C2 returned ARFGAP1 inh 5, LEDGF integ inh 1, TCR-CD3 inh 4, MBD2 DNA inh 2, ASAP1 GAP inh -1 and UHRF1 binding 0.
For CS(=O)(=O)c1ccc(Cl)c(NC(=O)C2CCN(S(=O)(=O)c3cccs3)CC2)c1 the results were ARFGAP1 inh 2, LEDGF integ inh -4, TCR-CD3 inh 2, MBD2 DNA inh 1, ASAP1 GAP inh 6 and UHRF1 binding 0.
CCCCNC(=S)N/N=C/c1cccc(OCC)c1O was read as ARFGAP1 inh -5, LEDGF integ inh -4, TCR-CD3 inh 6, MBD2 DNA inh -4, ASAP1 GAP inh 2 and UHRF1 binding 0.
Screening Cc1cc(C(=O)CS(=O)(=O)c2ccc(F)cc2)cc(C)c1O returned ARFGAP1 inh 17, LEDGF integ inh -3, TCR-CD3 inh -1, MBD2 DNA inh 0, ASAP1 GAP inh 18 and UHRF1 binding -1.
COc1cc(NCCCCCCN)c2ncccc2c1OC was read as ARFGAP1 inh 14, LEDGF integ inh 40*, TCR-CD3 inh 14, MBD2 DNA inh -6, ASAP1 GAP inh -11 and UHRF1 binding 2.
`Cc1nc(C(F)(F)F)ccc1C(=O)NCC(O)c1ccccc1` (configuration not stated) gave ARFGAP1 inh -8, LEDGF integ inh -5, TCR-CD3 inh 0, MBD2 DNA inh 4, ASAP1 GAP inh 0 and UHRF1 binding 46*.
`COc1ccc(CNC(=O)c2sc(=O)n(Cc3cc(C(C)=O)ccc3OC)c2C)cc1` gave ARFGAP1 inh -11, LEDGF integ inh 7, TCR-CD3 inh 1, MBD2 DNA inh 6, ASAP1 GAP inh 6 and UHRF1 binding 22*.
CCOC(=O)c1ccc(NC(=O)COc2ccc(CNCCO)cc2OCC)cc1 was read as ARFGAP1 inh 5, LEDGF integ inh -10, TCR-CD3 inh 4, MBD2 DNA inh 4, ASAP1 GAP inh -4 and UHRF1 binding 102*.
CCOc1ccc2nc(N3C(=O)C(O)=C(C(=O)c4ccco4)C3c3ccco3)sc2c1 (configuration not stated) was read as ARFGAP1 inh 0, LEDGF integ inh 18*, TCR-CD3 inh -5, MBD2 DNA inh -4, ASAP1 GAP inh -6 and UHRF1 binding 7.
`c1ccc(-c2nnc3n2N=C(c2ccc4ccccc4c2)CS3)nc1` gave LEDGF integ inh -2, MBD2 DNA inh 0 and UHRF1 binding -3.
